18 molecules from PubChem BioAssay can be followed below.

Structures are written as SMILES. Unmarked numbers belong to inactive results. Inconclusive results are not listed. Calls of active or inactive are those of the source.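 Rule for the calls, unless noted: active = cell viability at or below a set limit in both duplicate runs, the limit being the all-compound median minus 4 SD (cut at about 23% in these data, passing the limit was not always enough); inconclusive = no clear call, values can overlap the other calls; inactive = the rest.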

Test [1] is described as follows: OD615 S. cerevisiae growth inhibition, permissive medium, pilot counter-assay, permissive growth control for S. cerevisiae lifespan shortening project (AID 705;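 active = growth inhibition above 25% in both replicates, a cutoff set 3 SD above the mean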). The note with it: OD615, 24 h, at 10 µM, hits give high values. Put shortly: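 System: S. cerevisiae with engineered DeaD lifespan system. Medium: SC raffinose/galactose permissive medium. Doses: single compound dose of 10 µM, 0.25% DMSO final. Schedule: 24 h exposure, 30 °C. Measured by: OD615 turbidity read. Read-out: growth inhibition.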

Test [2] is described as follows: Restrictive medium S. cerevisiae growth inhibition, OD615, pilot screen of yeast lifespan reduction project, restrictive growth control (AID 706;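 active = growth inhibition above a set limit, 3 SD over mean compound inhibition, in both replicates, cut at about 43% in these data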;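 note: modified DeaD lifespan yeast strain shifted to restrictive glucose medium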). To be noted: OD615, 48 h, at 10 µM, hits give high values. Put shortly:
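Assay system – genetically modified Saccharomyces cerevisiae, DeaD replicative lifespan assay strain · Medium – CSMM-D glucose medium · Doses – 10 µM compound, 0.25% DMSO · Times – 4 h pre-incubation, 48 h exposure at 30 °C · Signal – optical density at 615 nm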

Test [3] can be described thus: viability gain of MRP-1-high H69AR cells under doxorubicin, pilot screen, MRP-1 activator project, CellTiter-Glo, duplicate (AID 807;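 active = viability increase at or above a cutoff of the median across tested compounds plus 3 SD, cut at about 8.5% in these data, passing the limit was not always enough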;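 note: compound pretreatment 18-22 h then 72 h combined with doxorubicin; 0% = doxorubicin alone and 100% = vehicle without doxorubicin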). The note with it: H69AR viability with doxorubicin, CellTiter-Glo luminescence; at 10 µM; hits give high values. In general terms: Cellular ATP, detected with luciferase, serves as a proxy for viable cell number.
Test [4] is described as follows: growth suppression of beta-catenin knockout HCT116, pilot screen, human colon tumor cells (AID 823).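 Note: 0% = wells killed by 20 µM Hyamine and 100% = untreated DMSO cell wells.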 To be noted: CellTiter-Glo, 60 h, at 10 µM, hits give low values.
A short description of test [5]: growth suppression of PTEN-deleted HCT116, pilot screen, cell-based, HCT116 clonal line, CellTiter-Glo (AID 824;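 active = viability at or below 27.92% in each of two runs, the all-compound median minus 4 SD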;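 note: 0% = 20 µM Hyamine control and 100% = vehicle cell control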). The note with it: 60 h, at 10 µM, hits give low values.
Test [6] in a line: inhibitors of the yeast RAM network, pilot screen, dse1pr::URA3 reporter, 5-FOA selection (AID 869;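 active = inhibition over a set limit, the all-compound mean plus 3 SD, in both replicate runs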;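 note: 0% = DMSO wells with no growth and 100% = 10 µM 1-NA-PP1 with full growth; RAM network block rescues cells from 5-FOA so hits raise OD615 growth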). To be noted: S. cerevisiae dse1pr::URA3 5-FOA growth, OD615, 2 d; at 10 µM; hits give high values; strain carries analog-sensitive mutant Cbk1 kinase.
A short description of test [7]: RAM signaling pathway blockade in yeast – S. cerevisiae, Pdr1DBD-CYC8 efflux-inhibited sensitized strain, primary screen (AID 1298;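 active = RAM network inhibition above 8.4% in each of two replicates, 3 SD over the compound average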;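 note: 0% = DMSO untreated cells without growth and 100% = 10 µM 1-NA-PP1 full growth; higher means more yeast growth rescued from 5-FOA killing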). The note with it: S. cerevisiae cbk1-as DSE1-URA3 strain, 5-FOA growth OD615, 2 d; at 50 µM; hits give high values.

As to `COc1ccc(C2CC(c3cccc(OC)c3)n3nc(N)nc3N2)cc1` (stereo unspecified), the growth inhibition in test [1] was -5.42%; in test [2], 9.84%. Moreover, the viability increase in test [3] is 1.37%. Besides, the viability in test [4] is 100%; in test [5], 92.7%. In test [6], the inhibition was 2.04%. Further, the RAM network inhibition in test [7] was -1.58%.

Turning to `COc1cccc(C2=N/C(=C\N(C)C)C(=O)O2)c1`, the growth inhibition in test [1] is 1.7%; in test [2], 11.6%. Further, the viability increase in test [3] was -0.29%. The viability was 94.7% in test [4] and 102% in test [5]. Further, in test [6], the inhibition is -0.855%. Besides, the RAM network inhibition in test [7] was 2.96%.

With `CC(C)OCCCNC(=O)c1ccc2c(c1)ncn2C1CCCC1`, the growth inhibition in test [1] was -12.5%; in test [2], -6.74%. The viability increase in test [3] is -2.69%. In addition, the viability in test [4] was 102%; in test [5], 97.5%. Besides, the inhibition in test [6] is 1.38%. Moreover, in test [7], the RAM network inhibition is 1.62%.

Consider `COC(=O)c1oc2ccc(Br)cc2c1NC(=O)CCCN1C(=O)c2ccccc2C1=O`, for which the growth inhibition is -10.3% in test [1] and -14.3% in test [2]. For the same molecule, the viability increase in test [3] was 0.98%. For the same molecule, the viability in test [4] was 97.7%; in test [5], 98.5%. Moreover, the inhibition in test [6] was 2.69%. For the same molecule, the RAM network inhibition in test [7] is 7.77%.

Take `O=C1CC(Nc2ccc(N3CCOCC3)cc2)C(=O)N1c1cccc(C(F)(F)F)c1` (stereo unspecified): the growth inhibition in test [1] was 4.95%; in test [2], -14.4%. The viability increase in test [3] is -2.76%. The viability in test [4] was 110%; in test [5], 98.2%. Also, the inhibition in test [6] is 0.74%. Also, in test [7], the RAM network inhibition was 5.28%.

Turning to `CCOC(=O)c1ccc2ncc(C(=O)OCC)c(NCCCN3CCOCC3)c2c1`, the growth inhibition in test [1] was -4.12%; in test [2], 8.23%. Besides, the viability increase in test [3] is -5.66%. Moreover, the results for the viability in test [4] and in test [5] were 81.2% and 84.5%, respectively. For the same molecule, the inhibition in test [6] was 0.495%. Moreover, the RAM network inhibition in test [7] was 0.57%.

In the case of `Cc1ccc(OCCSc2cc(C)nc(N)n2)cc1`, the figures for the growth inhibition in test [1] and in test [2] were -3.51% and -3.22%, respectively. The viability increase in test [3] is 0.4%. For the same molecule, the viability was 95.6% in test [4] and 96% in test [5]. Moreover, the inhibition in test [6] was 1.12%. In addition, the RAM network inhibition in test [7] is 0.05%.

For the molecule `COc1ccccc1C1NC(=O)NC(C)=C1C(=O)Nc1cccc(C)c1C` (stereo unspecified), the growth inhibition is -5.33% in test [1] and -10.3% in test [2]. Moreover, the viability increase in test [3] is -1.32%. Further, the viability in test [4] is 105%; in test [5], 102%. Also, the inhibition in test [6] was 0.77%. Besides, in test [7], the RAM network inhibition was -1.38%.

With `COC(=O)CSc1nc(C)cc(Oc2ccccc2)n1`, the growth inhibition in test [1] is -8.61%; in test [2], -5.81%. Besides, the viability increase in test [3] was -1.76%. Moreover, the viability in test [4] is 104%; in test [5] it was 95.8%. Moreover, in test [6], the inhibition was 1.48%. Also, in test [7], the RAM network inhibition is 4.9%.

Take `CCOC(=O)c1ccc(NC(=O)C2C3C=CC(C3)C2C(=O)O)cc1` (stereo unspecified): the growth inhibition in test [1] is 5.27%; in test [2], 5.33%. Further, in test [3], the viability increase was 0.55%. Further, the results for the viability in test [4] and in test [5] were 98.5% and 106%, respectively. The inhibition in test [6] was 0.29%. Also, the RAM network inhibition in test [7] is 1.09%.

With `CC1CCCN(Cc2nc3c(c(=O)n(C)c(=O)n3C)n2CC(=O)c2ccccc2)C1` (stereo unspecified), the growth inhibition in test [1] was -8.04%; in test [2], -16.3%. The viability increase in test [3] is -4.65%. In addition, the values for the viability in test [4] and in test [5] were 78.2% and 81.2%, respectively. Besides, the inhibition in test [6] is -0.325%. The RAM network inhibition in test [7] is 4.05%.

Take `Cc1cc(C)c2c(=O)n(CC(=O)N3CCC(N4CCCCC4)CC3)sc2n1`: the growth inhibition in test [1] is 4.7%; in test [2] it was 9.28%. Further, in test [3], the viability increase was -7.14%. Further, the viability in test [4] was 2.7% (active); in test [5], 16.2% (active). The inhibition in test [6] was 2.08%. Besides, the RAM network inhibition in test [7] was 0.2%.

Consider `CCOC(=O)C1C(C)N=C2SCC(=O)N2C1c1cccc(Br)c1` (stereo unspecified), for which the results for the growth inhibition in test [1] and in test [2] were 9.43% and 51.2% (active), respectively. Moreover, the viability increase in test [3] is -0.84%. Also, the viability in test [4] is 86.4%; in test [5], 93.2%. Further, the inhibition in test [6] is 0.36%. The RAM network inhibition in test [7] is 3.99%.

Consider `CC(C)CCOc1cccc(C2c3c(oc4ccccc4c3=O)C(=O)N2CCCN2CCOCC2)c1` (stereo unspecified), for which the figures for the growth inhibition in test [1] and in test [2] were -3.75% and -23.9%, respectively. For the same molecule, the viability increase in test [3] was -4.89%. Moreover, the viability in test [4] was 87.9%; in test [5], 84.2%. Also, the inhibition in test [6] was 0.82%. Moreover, in test [7], the RAM network inhibition was 6.7%.

`Cn1c(NC(=O)C2CCCC2)cc(=O)n(C)c1=O`: the growth inhibition is 0.48% in test [1] and -4.17% in test [2]. The viability increase in test [3] was -0.06%. In addition, the viability in test [4] was 105%; in test [5] it was 95.4%. In addition, in test [6], the inhibition was 0.58%. In test [7], the RAM network inhibition is -1.4%.

Turning to `COc1ccc(-c2cc(C(F)(F)F)n3nc(C)cc3n2)cc1`, the growth inhibition in test [1] is -16.1%; in test [2], -2.2%. Also, the viability increase in test [3] was 0.18%. The results for the viability in test [4] and in test [5] were 96.2% and 87%, respectively. The inhibition in test [6] is 2%. Also, the RAM network inhibition in test [7] was -0.06%.

In the case of `CCCCNC(=O)c1cc2c(-c3ccc(Cl)cc3)nn(C)c2s1`, the growth inhibition in test [1] was 3.71%; in test [2], 6.75%. In addition, in test [3], the viability increase was -5.53%. The viability in test [4] is 89.9%; in test [5] it was 88.7%. The inhibition in test [6] was 3.1%. The RAM network inhibition in test [7] was 4.05%.

`Cc1nc(Sc2nnnn2-c2ccccc2)c(C#N)c(C)c1C`: the results for the growth inhibition in test [1] and in test [2] were -13.8% and -9.12%, respectively. Further, the viability increase in test [3] was -2.52%. Besides, the viability was 108% in test [4] and 97% in test [5]. Moreover, the inhibition in test [6] is 2.97%. In addition, the RAM network inhibition in test [7] is 9.98%.

A word on the viability: it is a read-out of living cells in per cent, often relative to untreated cells. For orientation: inhibition means the change of the read-out against control, counted positive when it falls.
